Shown are actives, neighbours in structure and some others; about 3.5% of the full set was active somewhere.
PAFAH1B3 inh – inhibitors of human PAFAH1B3; AID 492972; actives 0.28% (n = 340,000); Q15102; recombinant PAFAH1B3, FP-rhodamine probe, fluorescence polarization; inhibition, % at 3.39 µM;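 active means inhibition above the screen-wide average of all tested compounds plus 3 SD, cut at about 25% in these data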;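 further: 0% = enzyme with DMSO only and 100% = wells lacking PAFAH1B3 protein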
Target sequence (Q15102 whole entry, looked up): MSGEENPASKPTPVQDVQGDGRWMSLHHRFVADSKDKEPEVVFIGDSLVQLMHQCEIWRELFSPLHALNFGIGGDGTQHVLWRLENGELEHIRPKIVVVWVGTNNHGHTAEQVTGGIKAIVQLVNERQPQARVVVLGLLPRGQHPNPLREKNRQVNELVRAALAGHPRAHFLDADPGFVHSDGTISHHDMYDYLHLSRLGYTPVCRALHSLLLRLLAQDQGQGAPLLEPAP
PREPL inh – human PREPL enzyme inhibition. Q4J6C6. recombinant PREPL, fluorescence polarization activity-based probe. inhibition, % at 5.96 µM. actives 0.68% (n = 320,000). AID 2751; in the data active means inhibition above about 43%;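 further: 0% = enzyme with DMSO and 100% = wells lacking enzyme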
PAFAH1B2 inh – blocks human PAF acetylhydrolase 1b catalytic subunit 2. P68402. recombinant PAFAH1B2, FP-rhodamine activity probe, fluorescence polarization. inhibition, % at 3.39 µM. actives 1.2% (n = 340,000);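 active means inhibition above the mean of all tested compounds plus 3 SD, cut at about 24% in these data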;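 further: 0% = enzyme with DMSO and 100% = wells lacking PAFAH1B2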
Target sequence (P68402 whole entry, looked up): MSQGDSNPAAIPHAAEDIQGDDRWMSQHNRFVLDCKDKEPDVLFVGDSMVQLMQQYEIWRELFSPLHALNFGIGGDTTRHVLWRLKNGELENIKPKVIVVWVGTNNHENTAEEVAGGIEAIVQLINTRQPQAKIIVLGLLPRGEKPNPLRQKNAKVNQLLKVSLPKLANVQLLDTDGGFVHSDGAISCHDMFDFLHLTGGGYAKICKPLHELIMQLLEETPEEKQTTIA
Apaf1 inhib – inhibitors of human Apaf-1 apoptosome; O14727; reconstituted apoptosome caspase-3 activity, DEVD-Rh110 fluorescence; inhibition, % at 20 µM; actives 0.71% (n = 330,000); active means inhibition of at least 40% at 20 µM;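 further: plate controls were DMSO wells for no effect and DEVD-CHO caspase inhibitor wells for full effect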
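Material: reconstituted apoptosome with Apaf-1, cytochrome c, caspase-9, procaspase-3, dATP. Technique: Rh110 fluorescence intensity. Buffer or medium: pH 7.5 Hepes buffer with CHAPS, BSA, DTT. Times: 30 min plus 50 min, RT.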
pPAFAH inh – pPAFAH (human) enzyme inhibition; recombinant pPAFAH, FP-rhodamine probe fluorescence polarization; inhibition, % at 3.39 µM; actives 1.5% (n = 330,000); AID 463082;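 active means inhibition above the mean inhibition across the screen plus 3 SD, cut at about 25% in these data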;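 further: inhibitors block binding of the rhodamine activity-based probe so polarization drops; 0% = enzyme with DMSO and 100% = wells lacking pPAFAH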
PAFAH2 inh – inhibitors of human PAFAH2; actives 0.99% (n = 340,000); inhibition, % at 3.39 µM; AID 492956; recombinant PAFAH2, FP-rhodamine activity probe, fluorescence polarization;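 active means inhibition above the mean over all tested compounds plus 3 SD, cut at about 30% in these data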;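 further: inhibitors block probe labeling of enzyme so polarization drops; 0% = enzyme with DMSO and 100% = wells lacking PAFAH2 protein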
Numbers without * were called inactive; . = no result given.

SMILES | PAFAH1B3 inh | PREPL inh | PAFAH1B2 inh | Apaf1 inhib | pPAFAH inh | PAFAH2 inh
O=C1CNC(=S)N1C1CCCCCC1 | 2 | -9 | 9 | 2 | -2 | -9
CSc1ccc(C=NNc2ccc(S(=O)(=O)Nc3ccccc3C(=O)O)cc2[N+](=O)[O-])cc1 | 14 | 43 | 9 | -90 | 22 | 20
Nc1c(Cl)cc(Cl)cc1C(=O)OCC(=O)N1CCCC1 | -1 | 8 | 6 | -11 | 4 | 0
CC(=O)Oc1cc(C(=O)OCC(=O)N2CCc3ccccc3C2)cc(OC(C)=O)c1OC(C)=O | 7 | 31 | 12 | -7 | 33* | 36*
Cc1ccn2cc(CCNS(=O)(=O)c3ccc([N+](=O)[O-])cc3)nc2c1 | 11 | 3 | 11 | -23 | 30* | -3
CCOC(=O)c1[nH]c2ccc(OC)cc2c1NC(=S)N1CCN(c2ccccc2)CC1 | 1 | 57* | 2 | -3 | 5 | -5
O=C(Nc1ccccc1C(F)(F)F)c1cc(S(=O)(=O)N2CCC3(CC2)OCCO3)ccc1F | 0 | 9 | 24* | -4 | 7 | 6
CCOc1ccc(NS(=O)(=O)c2ccc3c(c2)oc(=O)n3C)cc1 | 3 | -1 | 4 | 12 | 28* | -1
CCOc1ccc(/C=N/O)cc1 | -2 | -6 | 4 | -1 | 5 | -1
CCOC(=O)c1c(-c2ccc(OC)cc2)oc2ccc(O)cc12 | -7 | 13 | 0 | 11 | 31* | -2
O=C1C2CCCCN2C(=O)N1CCCCN1CCN(c2cccc(Cl)c2)CC1 (centres undefined) | -5 | 27 | 5 | 5 | 25* | -2
Cn1cc(C(=O)N/N=C/c2c(O)ccc3ccccc23)ccc1=O | 6 | 20 | 13 | -3 | 19 | 11
O=C(COC(=O)/C=C/c1cccc(Br)c1)NC1CCCCC1 | -2 | 17 | 1 | 2 | 6 | 23
O=C(Cn1ccccc1=O)NCc1ccc(F)cc1 | -8 | 1 | 2 | -10 | 33* | -1
CSc1ccccc1NC(=O)COC(=O)c1ccc(-n2nc(C)cc2C)cc1 | 7 | 18 | 5 | 17 | 25* | 59*
COc1ccccc1CN1CC(C(=O)NCCc2ccc(C)o2)CCC1=O (centres undefined) | -2 | -2 | -5 | -16 | 5 | 1
CN(C)c1ccc(CCc2ccc(N)cc2)cc1 | 5 | 4 | 2 | -4 | -2 | -1
O=C1c2ccsc2SCCN1Cc1ccccc1 | -2 | -9 | -7 | 8 | -1 | -1
O=C1NC2(CCc3ccccc3C2)C(=O)N1CCOc1cccc(Cl)c1 (centres undefined) | -1 | -43 | 3 | 7 | 3 | 8
Cc1ccc(NC(=O)CN(C)C(=O)COC(=O)c2ccc(NC(=O)CC#N)cc2)cc1 | -2 | -18 | 0 | 6 | 1 | -6
COc1ccc(C)cc1NC(=O)COC(=O)c1ccc2c(c1)OCCO2 | 12 | -12 | 6 | -16 | 1 | 20
O=C(COc1ccc2c3c(c(=O)oc2c1)CCCC3)N1CCN(c2ccc(F)cc2)CC1 | 2 | -61 | 4 | 18 | -1 | 0
O=C(CN(Cc1ccccc1)S(=O)(=O)c1ccc2c(c1)OCCO2)N/N=C/c1ccc(F)cc1 | 3 | -45 | -1 | 6 | 33* | -5
CCCCNC(=O)c1cccc(S(=O)(=O)N2CC3(C)CC2CC(C)(C)C3)c1 (centres undefined) | 1 | -11 | 36* | 0 | 2 | 8
Cn1c(COc2ccc(Cl)cc2)nnc1SCc1ncc(-c2ccccc2)o1 | 12 | -23 | 36* | 24 | -4 | 14
Cc1ccsc1C(=O)OCC(=O)NC1CCCC(C)C1C (centres undefined) | 6 | 20 | 5 | 2 | 32* | 85*
O=C(CSc1nnc(C2CC2)n1CC1CCCO1)Nc1cccc(Cl)c1 (centres undefined) | 1 | 0 | -3 | 9 | 4 | -4
COC(=O)c1ccc(N2CCCCC2)c(NS(=O)(=O)c2ccc(C)cc2)c1 | 4 | 12 | 3 | 20 | -1 | 1
Oc1ccc(C=Nc2ccc3ncccc3c2)c(O)c1 | . | 7 | . | 95* | 19 | .

High-throughput results deposited in PubChem BioAssay by several laboratories.
